{"source": "ChEMBL document CHEMBL1124415", "about": "“Acrylamide derivatives as antiallergic agents. 2. Synthesis and structure-activity relationships of N-[4-[4-(diphenylmethyl)-1-piperazinyl]butyl]-3-(3-pyridyl)acryl amides” (J Med Chem, 1989)"}
{"species": "Cavia porcellus", "assay": "Anti-histaminic activity was measured in guinea pig trachea", "assay_type": "functional", "conditions": "not given", "in_short": "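Zig-zag guinea pig tracheal strips; histamine dose-response curves obtained before and 60 min after adding test compound.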", "units": {"IC50": "µM"}}
{"smiles": "Cc1ccc(/C=C/C(=O)NCCCCN2CCN(C(c3ccccc3)c3ccccc3)CC2)cn1", "note": "[TAGORIZINE]", "IC50": 0.12}
{"smiles": "CN1CCC(=C2c3ccccc3CC(=O)c3sccc32)CC1", "note": "[KETOTIFEN]", "IC50": 0.0016}
{"species": "Homo sapiens", "assay": "Inhibitory activity against histamine release in human basophil", "assay_type": "functional", "conditions": "not given", "in_short": "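Basophils from nonallergic human volunteers, washed in Tris-A buffer pH 7.4 (first wash with 4 mM EDTA), resuspended at 5-10 × 10^6 leukocytes/mL in Tris-ACM pH 7.6; preincubated with compound 15 min at 37 °C, then 45 min with anti-human IgE.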", "units": {"IC50": "µM"}}
{"smiles": "Cc1ccc(/C=C/C(=O)NCCCCN2CCN(C(c3ccccc3)c3ccccc3)CC2)cn1", "note": "[TAGORIZINE]", "IC50": 34}
{"smiles": "CN1CCC(=C2c3ccccc3CC(=O)c3sccc32)CC1", "note": "[KETOTIFEN]", "IC50": "> 100"}
{"tested_on": "Rattus norvegicus", "assay": "Antiallergic activity by passive cutaneous anaphylaxis assay upon peroral administration of 20 mg/kg in rat", "assay_type": "functional", "conditions": "route oral", "units": {"ED50": "mg/kg", "inhibition in vivo at 20 mg/kg": "%"}}
{"smiles": "CN1CCC(=C2c3ccccc3CC(=O)c3sccc32)CC1", "note": "[KETOTIFEN]", "ED50": 16.3}
{"smiles": "Cc1ccc(/C=C/C=C/C(=O)NCCCN2CCN(C(c3ccccc3)c3ccccc3)CC2)cn1", "inhibition in vivo at 20 mg/kg": 35.8}
{"tested_on": "Rattus norvegicus", "assay": "Antiallergic activity determined by passive cutaneous anaphylaxis assay upon peroral administration of 20 mg/kg in rat", "assay_type": "functional", "conditions": "route oral", "units": {"inhibition in vivo at 20 mg/kg": "%"}}
{"smiles": "Cc1ccc(/C=C/C(=O)NCCCCN2CCN(C(c3ccccc3)c3ccccc3)CC2)cn1", "note": "[TAGORIZINE]", "inhibition in vivo at 20 mg/kg": 81.9}
{"smiles": "Cc1ncc(/C=C/C=C/C(=O)NCCCCN2CCN(C(c3ccccc3)c3ccccc3)CC2)c(CO)c1O", "inhibition in vivo at 20 mg/kg": 16.4}
{"smiles": "O=C(CCc1cccnc1)NCCCCN1CCN(C(c2ccccc2)c2ccccc2)CC1", "inhibition in vivo at 20 mg/kg": 28.1}
{"smiles": "CNc1ncccc1/C=C/C(=O)NCCCCN1CCN(C(c2ccccc2)c2ccccc2)CC1", "inhibition in vivo at 20 mg/kg": 45.2}
{"smiles": "COc1ccc(C(c2ccccc2)N2CCN(CCCCNC(=O)/C=C/c3cccnc3)CC2)cc1", "note": "(stereo not drawn)", "inhibition in vivo at 20 mg/kg": 40.9}
{"smiles": "O=C(/C=C/c1cccnc1)NCCCCN1CCC(C(O)(c2ccccc2)c2ccccc2)CC1", "inhibition in vivo at 20 mg/kg": 35.1}
{"smiles": "COc1ccc(/C=C/C(=O)NCCCCN2CCN(C(c3ccccc3)c3ccccc3)CC2)cn1", "inhibition in vivo at 20 mg/kg": 41}
{"smiles": "O=C(/C=C/c1ccc(Oc2ccccc2)nc1)NCCCCN1CCN(C(c2ccccc2)c2ccccc2)CC1", "inhibition in vivo at 20 mg/kg": 45.6}
{"smiles": "O=C(/C=C/C=C/c1cccnc1)NCCCCN1CCN(C(c2ccccc2)c2ccccc2)CC1", "inhibition in vivo at 20 mg/kg": 66.4}
{"smiles": "O=C(/C=C/c1cccnc1Cl)NCCCCN1CCN(C(c2ccccc2)c2ccccc2)CC1", "inhibition in vivo at 20 mg/kg": "< 39.3"}
{"smiles": "CCOc1ccc(/C=C/C(=O)NCCCCN2CCN(C(c3ccccc3)c3ccccc3)CC2)cn1", "inhibition in vivo at 20 mg/kg": 33.9}
{"smiles": "CCSc1ccc(/C=C/C(=O)NCCCCN2CCN(C(c3ccccc3)c3ccccc3)CC2)cn1", "inhibition in vivo at 20 mg/kg": 18.6}
{"smiles": "CCCOc1ccc(/C=C/C(=O)NCCCCN2CCN(C(c3ccccc3)c3ccccc3)CC2)cn1", "inhibition in vivo at 20 mg/kg": 7.5}
{"smiles": "Cc1ccc(C(c2ccccc2)N2CCN(CCCCNC(=O)/C=C/c3cccnc3)CC2)cc1C", "note": "(stereo not drawn)", "inhibition in vivo at 20 mg/kg": 5.4}
{"smiles": "Cc1ncccc1/C=C/C(=O)NCCCCN1CCN(C(c2ccccc2)c2ccccc2)CC1", "inhibition in vivo at 20 mg/kg": 68.8}
{"smiles": "Cc1ccc(C(c2ccccc2)N2CCN(CCCCNC(=O)/C=C/c3ccc(C)nc3)CC2)cc1", "note": "(stereo not drawn)", "inhibition in vivo at 20 mg/kg": 73.9}
{"smiles": "CCCCc1ccc(/C=C/C(=O)NCCCCN2CCN(C(c3ccccc3)c3ccccc3)CC2)cn1", "inhibition in vivo at 20 mg/kg": 22.2}
{"smiles": "C/C(=C\\C(=O)NCCCCN1CCN(C(c2ccccc2)c2ccccc2)CC1)c1cccnc1", "inhibition in vivo at 20 mg/kg": 52.2}
{"smiles": "CC(C)c1ccc(/C=C/C(=O)NCCCCN2CCN(C(c3ccccc3)c3ccccc3)CC2)cn1", "inhibition in vivo at 20 mg/kg": 38.9}
{"smiles": "CCC/C(=C\\c1cccnc1)C(=O)NCCCCN1CCN(C(c2ccccc2)c2ccccc2)CC1", "inhibition in vivo at 20 mg/kg": 44.2}
{"smiles": "O=C(/C=C/c1cccnc1)NCCCCN1CCN(C(c2ccc(Cl)cc2)c2ccc(Cl)cc2)CC1", "inhibition in vivo at 20 mg/kg": 5.4}
{"smiles": "CCCc1ccc(/C=C/C(=O)NCCCCN2CCN(C(c3ccccc3)c3ccccc3)CC2)cn1", "inhibition in vivo at 20 mg/kg": 44.4}
{"smiles": "O=C(/C=C/c1cncc(O)c1)NCCCCN1CCN(C(c2ccccc2)c2ccccc2)CC1", "inhibition in vivo at 20 mg/kg": 28.8}
{"smiles": "O=C(/C=C/c1cccnc1)NCCCCN1CCC(OC(c2ccccc2)c2ccccc2)CC1", "inhibition in vivo at 20 mg/kg": 42.2}
{"smiles": "O=C(/C=C/C=C/c1cccnc1)NCCCN1CCN(C(c2ccccc2)c2ccccc2)CC1", "inhibition in vivo at 20 mg/kg": 40.4}
{"smiles": "O=C(/C=C/c1cncc(Br)c1)NCCCCN1CCN(C(c2ccccc2)c2ccccc2)CC1", "inhibition in vivo at 20 mg/kg": 47.5}
{"smiles": "Cc1ccc(C(c2ccc(C)cc2)N2CCN(CCCCNC(=O)/C=C/c3cccnc3)CC2)cc1", "inhibition in vivo at 20 mg/kg": 20.2}
{"smiles": "C/C(=C\\c1ccc(C)nc1)C(=O)NCCCCN1CCN(C(c2ccccc2)c2ccccc2)CC1", "inhibition in vivo at 20 mg/kg": 58.2}
{"smiles": "Cc1ncc(/C=C/C(=O)NCCCCN2CCN(C(c3ccccc3)c3ccccc3)CC2)c(CO)c1O", "inhibition in vivo at 20 mg/kg": 53.7}
{"smiles": "O=C(/C=C/c1cccnc1)NCCCCN1CCC(=C(c2ccccc2)c2ccccc2)CC1", "inhibition in vivo at 20 mg/kg": 85.9}
{"smiles": "Cc1cccc(C(c2ccccc2)N2CCN(CCCCNC(=O)/C=C/c3cccnc3)CC2)c1", "note": "(stereo not drawn)", "inhibition in vivo at 20 mg/kg": 19}
{"smiles": "O=C(/C=C/c1ccc(Cl)nc1)NCCCCN1CCN(C(c2ccccc2)c2ccccc2)CC1", "inhibition in vivo at 20 mg/kg": 49.3}
{"smiles": "O=C(/C=C/c1cccnc1)NCCCCN1CCN(C(c2ccccc2)c2ccc(Cl)cc2)CC1", "note": "(stereo not drawn)", "inhibition in vivo at 20 mg/kg": 19.9}
{"smiles": "Cc1ccc(/C=C/C=C/C(=O)NCCCCN2CCN(C(c3ccccc3)c3ccccc3)CC2)cn1", "inhibition in vivo at 20 mg/kg": 68.8}
{"smiles": "Cc1ccc(C(c2ccccc2)N2CCN(CCCCNC(=O)/C=C/c3cccnc3)CC2)cc1", "note": "(stereo not drawn)", "inhibition in vivo at 20 mg/kg": 82.9}
{"smiles": "O=C(/C=C/c1cncc(Cl)c1)NCCCCN1CCN(C(c2ccccc2)c2ccccc2)CC1", "inhibition in vivo at 20 mg/kg": 66.4}
{"smiles": "Cc1cc(/C=C/C(=O)NCCCCN2CCN(C(c3ccccc3)c3ccccc3)CC2)cnc1C", "inhibition in vivo at 20 mg/kg": 40.5}
{"smiles": "Cc1ncc(/C=C/C=C/C(=O)NCCCN2CCN(C(c3ccccc3)c3ccccc3)CC2)c(CO)c1O", "inhibition in vivo at 20 mg/kg": 9.8}
{"smiles": "O=C(NCCCCN1CCN(C(c2ccccc2)c2ccccc2)CC1)/C(=C/c1cccnc1)c1ccccc1", "inhibition in vivo at 20 mg/kg": 58}
{"smiles": "Cc1ccc(/C=C/C(=O)NCCCCN2CCC(=C(c3ccccc3)c3ccccc3)CC2)cn1", "inhibition in vivo at 20 mg/kg": 99.5}
{"smiles": "CCCCCOc1ccc(/C=C/C(=O)NCCCCN2CCN(C(c3ccccc3)c3ccccc3)CC2)cn1", "inhibition in vivo at 20 mg/kg": 14.9}
{"smiles": "O=C(/C=C/c1ccc(-c2ccccc2)nc1)NCCCCN1CCN(C(c2ccccc2)c2ccccc2)CC1", "inhibition in vivo at 20 mg/kg": 3.2}
{"smiles": "O=C(/C=C/c1cccnc1)NCCCCN1CCN(C(c2ccccc2)c2ccccc2)CC1", "inhibition in vivo at 20 mg/kg": 62.3}
{"smiles": "Cc1ccc(/C=C/C(=O)NCCCCN2CCN(C(c3ccccc3)c3ccccc3)CC2)c(C)n1", "inhibition in vivo at 20 mg/kg": 66.8}
{"smiles": "Cc1ccc(CCC(=O)NCCCCN2CCN(C(c3ccccc3)c3ccccc3)CC2)cn1", "inhibition in vivo at 20 mg/kg": 24.9}
{"smiles": "CC/C(=C\\c1cccnc1)C(=O)NCCCCN1CCN(C(c2ccccc2)c2ccccc2)CC1", "inhibition in vivo at 20 mg/kg": 67.8}
{"smiles": "COc1cncc(/C=C/C(=O)NCCCCN2CCN(C(c3ccccc3)c3ccccc3)CC2)c1", "inhibition in vivo at 20 mg/kg": 7.6}
{"smiles": "Cc1ncc(/C=C/C(=O)NCCCCN2CCN(C(c3ccccc3)c3ccccc3)CC2)c2c1OC(C)(C)OC2", "inhibition in vivo at 20 mg/kg": 17}
{"smiles": "O=C(/C=C/c1cncc(F)c1)NCCCCN1CCN(C(c2ccccc2)c2ccccc2)CC1", "inhibition in vivo at 20 mg/kg": 65}
{"smiles": "C/C(=C\\c1cccnc1)C(=O)NCCCCN1CCN(C(c2ccccc2)c2ccccc2)CC1", "inhibition in vivo at 20 mg/kg": 78.9}
{"smiles": "O=C(/C=C/c1cccnc1)NCCCCN1CCN(C(c2ccccc2)c2ccc(F)cc2)CC1", "note": "(stereo not drawn)", "inhibition in vivo at 20 mg/kg": 53.8}
{"species": "Rattus norvegicus", "assay": "ED50 value was measured in rat passive cutaneous anaphylaxis (PCA) by linear regression analysis", "assay_type": "functional", "conditions": "not given", "units": {"ED50": "mg/kg"}}
{"smiles": "Cc1ccc(/C=C/C(=O)NCCCCN2CCN(C(c3ccccc3)c3ccccc3)CC2)cn1", "note": "[TAGORIZINE]", "ED50": 3.3}
